The text below walks through data of ChEMBL document CHEMBL1177846, “Benzylidene/2-chlorobenzylidene hydrazides: synthesis, antimicrobial activity, QSAR studies and antiviral evaluation” (Eur J Med Chem, 2010).

Activity calls are given as the source filed them. No cut-off for these calls is given here.

For one test, the system named is Staphylococcus aureus. Description: Antibacterial activity against Staphylococcus aureus after 24 hrs by serial dilution method. It counts as functional.
The test system of another test is Bacillus subtilis. The test is described as follows: Antibacterial activity against Bacillus subtilis after 24 hrs by serial dilution method. It counts as functional.
Another test deals with Escherichia coli. The test is described as follows: Antibacterial activity against Escherichia coli after 24 hrs by serial dilution method. It is filed as functional.
The subject of the next test is Candida albicans. Description: Antifungal activity against Candida albicans after 48 hrs by serial dilution method. It counts as functional. A digest of the protocol: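 Serial compound dilutions in Sabouraud dextrose broth (tube dilution), incubated 37 °C for 48 h. MIC was read as the lowest concentration with no growth.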
For the next test, the system named is Aspergillus niger. The test is described as follows: Antifungal activity against Aspergillus niger after 7 days by serial dilution method. It is filed as functional.
Another test relates to Feline coronavirus. Description: Antiviral activity against Feline caronavirus infected in […] cells assessed as inhibition of virus-induced cytopathic effect after 3 days by MTS assay. It counts as functional, organism-based. A digest of the protocol:
(§1)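 Confluent cell monolayers were infected with 100 CCID50 of virus and allowed 2 h adsorption at 37 °C. Virus was then removed and serial compound dilutions were added. Cultures were incubated at 37 °C for 3 days, until CPE was complete in the untreated virus control. EC50 was the concentration giving 50% inhibition of virus-induced CPE, by visual score or by MTS formazan cell viability.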
(Cytopathic effects are the visible damage that an infection or toxin causes in cultured cells.)

A further test has as its system Felid alphaherpesvirus 1. The test is described as follows: Antiviral activity against Feline herpesvirus 1 infected in […] cells assessed as inhibition of virus-induced cytopathic effect after 3 days by MTS assay. It counts as functional, organism-based. An outline of the steps: as §1
Test [1] concerns Human alphaherpesvirus 1. Description: Antiviral activity against Herpes simplex virus 1 KOS infected in human HEL cells assessed as inhibition of virus-induced cytopathic effect after 3 days by MTS assay. It counts as functional, organism-based. An outline of the steps:
as §1

In a further test the test system is Human alphaherpesvirus 2. Description: Antiviral activity against Herpes simplex virus 2 G infected in human HEL cells assessed as inhibition of virus-induced cytopathic effect after 3 days by MTS assay. The following applies: strain G. It is filed as functional, organism-based. A digest of the protocol:
as §1

Another test concerns Vaccinia virus. Description: Antiviral activity against Vaccinia virus infected in human HEL cells assessed as inhibition of virus-induced cytopathic effect after 3 days by MTS assay. It is filed as functional, organism-based. The settings on record: Orthopoxvirus vaccinia. A digest of the protocol:
as §1

Test [2] has as its system Human alphaherpesvirus 1. Description: Antiviral activity against acyclovir-resistant […] kinase-deficient HSV1 KOS infected in human HEL cells assessed as inhibition of virus-induced cytopathic effect after 3 days by MTS assay. It is filed as functional, organism-based. A digest of the protocol: as §1
The test system of test [3] is Vesicular stomatitis virus. The test is described as follows: Antiviral activity against VSV infected in human HEL cells assessed as inhibition of virus-induced cytopathic effect after 3 days by MTS assay. It counts as functional, organism-based. An outline of the steps: as §1
Test [4] has as its system Influenza A virus. The test is described as follows: Antiviral activity against influenza A virus H1N1 infected in MDCK cells assessed as inhibition of virus-induced cytopathic effect after 3 days by MTS assay. It counts as functional, organism-based. An outline of the steps:
as §1

Test [5] has as its system Influenza A virus. The test is described as follows: Antiviral activity against influenza A virus H3N2 infected in MDCK cells assessed as inhibition of virus-induced cytopathic effect after 3 days by MTS assay. It is filed as functional, organism-based. An outline of the steps:
as §1

The test system of the next test is Influenza B virus. Description: Antiviral activity against influenza B virus infected in MDCK cells assessed as inhibition of virus-induced cytopathic effect after 3 days by MTS assay. It is filed as functional, organism-based. A digest of the protocol:
as §1

A further test relates to Human respirovirus 3. Description: Antiviral activity against Parainfluenza 3 virus infected in african green monkey Vero cells assessed as inhibition of virus-induced cytopathic effect after 3 days by MTS assay. It is filed as functional, organism-based. A digest of the protocol: as §1
The test system of test [6] is Mammalian orthoreovirus 1. The test is described as follows: Antiviral activity against Reovirus 1 infected in african green monkey Vero cells assessed as inhibition of virus-induced cytopathic effect after 3 days by MTS assay. It counts as functional, organism-based. A digest of the protocol:
as §1

The next test deals with Sindbis virus. The test is described as follows: Antiviral activity against Simbidis virus infected in african green monkey Vero cells assessed as inhibition of virus-induced cytopathic effect after 3 days by MTS assay. It is filed as functional, organism-based. An outline of the steps: as §1
For the next test, the system named is Coxsackievirus B4. Description: Antiviral activity against Coxsackie virus B4 infected in african green monkey Vero cells assessed as inhibition of virus-induced cytopathic effect after 3 days by MTS assay. It counts as functional, organism-based. A digest of the protocol:
as §1

The subject of another test is Punta Toro virus. Description: Antiviral activity against Punta toro virus infected in african green monkey Vero cells assessed as inhibition of virus-induced cytopathic effect after 3 days by MTS assay. It counts as functional, organism-based. A digest of the protocol: as §1

With `CCCCCCCCCCCC(=O)N/N=C/c1ccccc1`, the MBC is more than 0.166 uM/ml in the test with Staphylococcus aureus, more than 0.166 uM/ml in the test with Bacillus subtilis and 0.041 uM/ml with Escherichia coli. Besides, the MFC against Candida albicans and in the test on Aspergillus niger was more than 0.166 uM/ml each time. Also, in the test on Aspergillus niger, the “-logMIC” value is 1.21. In addition, the inhibition entry in the test with Feline coronavirus, in the test with Felid alphaherpesvirus 1, in the test on Human alphaherpesvirus 1 [1], in the test on Human alphaherpesvirus 2, in the test on Vaccinia virus and with Human alphaherpesvirus 1 [2] was “inactive” each time. In addition, the inhibition entry (in test [3]; in the test on Influenza A virus [4]; with Influenza A virus [5]; in the test on Influenza B virus; in the test on Human respirovirus 3; in test [6]) was “inactive” throughout. The inhibition entry in the test on Sindbis virus, in the test on Coxsackievirus B4 and in the test on Punta Toro virus was “inactive” in each case.
Consider `O=C(/C=C/c1ccccc1)N/N=C/c1ccccc1`, for which the MBC against Staphylococcus aureus is more than 0.2 uM/ml; in the test with Bacillus subtilis it was more than 0.2 uM/ml; in the test on Escherichia coli, 0.05 uM/ml. Moreover, the MFC in the test with Candida albicans and in the test with Aspergillus niger was more than 0.2 uM/ml each time. The “-logMIC” value with Aspergillus niger is listed as 1.6. Also, the inhibition entry with Feline coronavirus, with Felid alphaherpesvirus 1, in the test with Human alphaherpesvirus 1 [1], with Human alphaherpesvirus 2, with Vaccinia virus and with Human alphaherpesvirus 1 [2] was “inactive” each time. Also, the inhibition entry (in [3]; in the test with Influenza A virus [4]; with Influenza A virus [5]; with Influenza B virus; in the test with Human respirovirus 3; in test [6]) was “inactive” throughout. The inhibition result in the test on Sindbis virus, with Coxsackievirus B4 and with Punta Toro virus was “inactive” in each case.
On to `O=C(N/N=C/c1ccccc1)c1cc([N+](=O)[O-])cc([N+](=O)[O-])c1`, for which the MBC in the test with Staphylococcus aureus is on record as more than 0.159 uM/ml; against Bacillus subtilis it was 0.159 uM/ml; against Escherichia coli, more than 0.159 uM/ml. In addition, the MFC is on record as 0.159 uM/ml against Candida albicans and 0.079 uM/ml against Aspergillus niger. Also, the “-logMIC” value with Aspergillus niger turned out to be 1.7. Moreover, the inhibition result in the test with Feline coronavirus, in the test with Felid alphaherpesvirus 1, with Human alphaherpesvirus 1 [1], in the test with Human alphaherpesvirus 2, in the test with Vaccinia virus and in the test with Human alphaherpesvirus 1 [2] was “inactive” each time. In addition, the inhibition result (in test [3]; in the test on Influenza A virus [4]; in the test on Influenza A virus [5]; in the test with Influenza B virus; in the test on Human respirovirus 3; in test [6]) was “inactive” throughout. In addition, the inhibition result with Sindbis virus, in the test with Coxsackievirus B4 and in the test with Punta Toro virus was “inactive” throughout.
With `CCCCCCCCCCCCCCCC(=O)N/N=C/c1ccccc1`, the MBC in the test with Staphylococcus aureus is on record as more than 0.139 uM/ml; in the test on Bacillus subtilis it was 0.139 uM/ml; against Escherichia coli, more than 0.139 uM/ml. Further, the MFC against Candida albicans and with Aspergillus niger was more than 0.139 uM/ml in each case. Besides, the “-logMIC” value in the test with Aspergillus niger is recorded as 0.86. The inhibition result with Feline coronavirus, with Felid alphaherpesvirus 1, in the test with Human alphaherpesvirus 1 [1], in the test on Human alphaherpesvirus 2, in the test with Vaccinia virus and with Human alphaherpesvirus 1 [2] was “inactive” throughout. Also, the inhibition result (in test [3]; in the test on Influenza A virus [4]; in the test on Influenza A virus [5]; with Influenza B virus; in the test with Human respirovirus 3; in [6]) was “inactive” each time. Besides, the inhibition result in the test with Sindbis virus, in the test with Coxsackievirus B4 and with Punta Toro virus was “inactive” throughout.
As for `CCCCCCCCCCCCCC(=O)N/N=C/c1ccccc1Cl`, the MBC against Staphylococcus aureus is given as more than 0.137 uM/ml; in the test on Bacillus subtilis it was more than 0.137 uM/ml; with Escherichia coli, 0.034 uM/ml. The MFC against Candida albicans and in the test with Aspergillus niger was more than 0.137 uM/ml in each case. In the test on Aspergillus niger, the “-logMIC” value came out at 1.12. Further, the inhibition entry in the test on Feline coronavirus, in the test with Felid alphaherpesvirus 1, in the test on Human alphaherpesvirus 1 [1], with Human alphaherpesvirus 2, in the test on Vaccinia virus and in the test on Human alphaherpesvirus 1 [2] was “inactive” each time. Besides, the inhibition result (in test [3]; in the test with Influenza A virus [4]; with Influenza A virus [5]; in the test on Influenza B virus; with Human respirovirus 3; in test [6]) was “inactive” each time. The inhibition result with Sindbis virus, in the test on Coxsackievirus B4 and in the test with Punta Toro virus was “inactive” throughout.
Regarding `Cc1ccc(C(=O)N/N=C/c2ccccc2Cl)cc1`, the MBC against Staphylococcus aureus is 0.045 uM/ml; with Bacillus subtilis it was 0.183 uM/ml; in the test on Escherichia coli it was 0.045 uM/ml. Also, the MFC is listed as more than 0.183 uM/ml with Candida albicans and 0.183 uM/ml against Aspergillus niger. Besides, in the test with Aspergillus niger, the “-logMIC” value turned out to be 1.61. In addition, the inhibition result in the test on Feline coronavirus, in the test on Felid alphaherpesvirus 1, in the test on Human alphaherpesvirus 1 [1], in the test with Human alphaherpesvirus 2, in the test on Vaccinia virus and in the test on Human alphaherpesvirus 1 [2] was “inactive” each time. For the same compound, the inhibition result (in test [3]; in the test on Influenza A virus [4]; in the test on Influenza A virus [5]; in the test on Influenza B virus; with Human respirovirus 3; in test [6]) was “inactive” each time. Besides, the inhibition entry in the test on Sindbis virus, in the test with Coxsackievirus B4 and with Punta Toro virus was “inactive” each time.
For `CCCCCCCCCCCCCC(=O)N/N=C/c1ccccc1`, the MBC in the test on Staphylococcus aureus, against Bacillus subtilis and against Escherichia coli was more than 0.152 uM/ml throughout. In addition, the MFC in the test on Candida albicans and with Aspergillus niger was more than 0.152 uM/ml each time. Also, the “-logMIC” value in the test on Aspergillus niger is listed as 1.24. The inhibition result in the test with Feline coronavirus, with Felid alphaherpesvirus 1, with Human alphaherpesvirus 1 [1], with Human alphaherpesvirus 2, in the test on Vaccinia virus and in the test with Human alphaherpesvirus 1 [2] was “inactive” in each case. Besides, the inhibition entry (in test [3]; with Influenza A virus [4]; with Influenza A virus [5]; in the test with Influenza B virus; in the test with Human respirovirus 3; in test [6]) was “inactive” each time. Moreover, the inhibition result in the test on Sindbis virus, in the test on Coxsackievirus B4 and with Punta Toro virus was “inactive” throughout.
Take `O=C(/C=C/c1ccccc1)N/N=C/c1ccccc1Cl`: the MBC in the test with Staphylococcus aureus is listed as 0.176 uM/ml; against Bacillus subtilis, 0.088 uM/ml; against Escherichia coli, more than 0.176 uM/ml. In addition, the MFC against Candida albicans and in the test with Aspergillus niger was more than 0.176 uM/ml throughout. In addition, the “-logMIC” value in the test with Aspergillus niger is 1.76. Further, the inhibition entry with Feline coronavirus, in the test on Felid alphaherpesvirus 1, in the test with Human alphaherpesvirus 1 [1], in the test on Human alphaherpesvirus 2, in the test with Vaccinia virus and with Human alphaherpesvirus 1 [2] was “inactive” in each case. The inhibition entry (in [3]; with Influenza A virus [4]; with Influenza A virus [5]; in the test on Influenza B virus; in the test with Human respirovirus 3; in test [6]) was “inactive” each time. The inhibition entry with Sindbis virus, with Coxsackievirus B4 and with Punta Toro virus was “inactive” each time.
